# NOD2 RIPK2 PPI: NOD2-RIPK2 protein interaction inhibition; CHO BLA complementation NOD2-RIPK2, CCF4 ratio; actives 0.38% (n = 360,000); O43353; inhibition, % at 4.98 µM; in the data active = inhibition above about 21%;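 note: 0% = vehicle only and 100% = reference blocker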
# Target sequence (O43353 whole entry, looked up): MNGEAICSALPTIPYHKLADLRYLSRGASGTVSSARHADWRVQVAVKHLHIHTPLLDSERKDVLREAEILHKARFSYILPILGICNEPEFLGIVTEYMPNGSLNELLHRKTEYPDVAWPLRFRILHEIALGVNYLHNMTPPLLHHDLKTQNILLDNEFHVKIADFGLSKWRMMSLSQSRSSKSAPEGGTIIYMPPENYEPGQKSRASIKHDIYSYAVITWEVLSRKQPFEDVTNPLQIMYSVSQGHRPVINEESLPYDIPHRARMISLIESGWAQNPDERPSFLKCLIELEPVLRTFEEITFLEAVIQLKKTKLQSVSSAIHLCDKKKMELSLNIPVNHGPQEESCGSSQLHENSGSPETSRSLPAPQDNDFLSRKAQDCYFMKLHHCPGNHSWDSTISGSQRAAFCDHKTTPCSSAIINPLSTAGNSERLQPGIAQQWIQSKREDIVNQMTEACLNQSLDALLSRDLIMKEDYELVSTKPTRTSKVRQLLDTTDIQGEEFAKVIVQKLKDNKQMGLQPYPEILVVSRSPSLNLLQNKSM
# TLR4 MyD88 comp: blocks binding of human TLR4 to MyD88. HeLa CL3-4 TLR4/MyD88 BLA complementation, FRET ratio. inhibition, % at 8.4 µM. actives 0.18% (n = 200,000); in the data active = inhibition above about 25%;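 note: 0% = vehicle and 100% = reference inhibitor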
# CHOP inh: blocks CHOP induction under ER stress; CHO-K1 CHOP-promoter luciferase, tunicamycin-induced, 15-18 h; inhibition, % at 10 µM; actives 3.8% (n = 220,000); AID 2732;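 active = compounds that reduced the stress-induced luciferase reporter signal by more than about 70% of percent inhibition, limit read from the data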;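 note: 0% = tunicamycin plus vehicle and 100% = wells without tunicamycin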
# UPR XBP1 act: adaptive UPR (XBP1) activation. CHO-XBP1 luciferase reporter, IRE1-XBP1 UPR activation, luminescence; percent of tunicamycin response, DMSO as zero. activation, % at 20 µM. actives 0.33% (n = 330,000). AID 463104;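 active = versus positive control, 20 µM dose yields 30% or more activation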;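 note: 100% = tunicamycin at 10 µg/mL and 0% = DMSO only wells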
#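 Signal: luciferase luminescence; Assay system: CHO-XBP1 luciferase reporter cells; Amount: one thousand reporter cells per well; Dosing: 20 µM single concentration, DMSO 1%; Benchmarks: high control tunicamycin 10 µg/mL final, low control DMSO vehicle only; Schedule: 6 h compound exposure at 37 °C, 5% CO2; Evaluation: percent activation relative to tunicamycin reference.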
# CHOP UPR activ: apoptotic UPR (CHOP) activation; actives 0.34% (n = 330,000); AID 449763; CHO-CHOP luciferase reporter, luminescence; percent of tunicamycin response over DMSO baseline; activation, % at 10 µM;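 active = at 10 µM dose, activation of 40% or more, normalized to positive control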;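 note: 100% = tunicamycin at 10 µg/mL and 0% = DMSO alone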
#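 System: CHO-CHOP luciferase reporter cell line; amount: 500 cells/well; buffer or medium: F12 medium containing 10% fetal bovine serum; incubation: 6 h compound exposure at 37 °C after overnight seeding; measured by: luciferase luminescence after 10 min with Steady-Glo reagent; evaluation: % reporter activation, DMSO baseline versus tunicamycin full activation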
# TLR9-MyD88 block: inhibitors of human TLR9-MyD88 binding | CHO BLA complementation TLR9-MyD88, CCF4 FRET ratio | inhibition, % at 4.98 µM | actives 0.21% (n = 340,000) | AID 504734;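 active = inhibition above the mean over all tested compounds plus 3 SD, cut at about 21% in these data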;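 note: 0% = DMSO only wells and 100% = clavulanate BLA inhibitor control wells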
# NOD2-RIPK2 conf: NOD2-RIPK2 interaction inhibition confirmed. CHO cells, NOD2-RIPK2 BLA complementation, CCF4 FRET. actives 70% (n = 1,200). inhibition, % at 4.98 µM. shares compounds with NOD2 RIPK2 PPI;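 active = mean inhibition across replicates above a set limit taken from the earlier primary screen, cut at about 21% in these data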;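 note: 0% = DMSO-only wells and the high end = clavulanate BLA-blocked wells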
# BLA counter: hits BLA reporter in NOD2-RIPK2 inhibitor counterscreen; shares compounds with NOD2 RIPK2 PPI; CHO BLA reporter, CCF4 FRET ratio; inhibition, % at 4.98 µM; actives 57% (n = 1,200);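 active = mean inhibition above the low-control mean inhibition plus three low-control SD, cut at about 11% in these data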;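 note: 0% = DMSO only wells and 100% = clavulanate high control wells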
# * hit, by the source's call; . = not tested or not shown; + = active, no number. Only a selection was taken, and hits are over-represented in it overall.
SMILES,NOD2 RIPK2 PPI,TLR4 MyD88 comp,CHOP inh,UPR XBP1 act,CHOP UPR activ,TLR9-MyD88 block,NOD2-RIPK2 conf,BLA counter
O=C(NN1CCCCC1)NN1CCCCC1,-20,.,.,.,.,.,.,.
CCNC(=O)NC(=O)C(C)N1C(=O)NC(c2ccccc2)(c2ccccc2)C1=O (configuration not stated),+,.,.,-5,0,-5,0,-2
Cc1ccc(-n2nc3c(N4CCC(C(=O)NCc5ccccc5C)CC4)nnc(C)c3c2C)cc1,24*,.,.,16,0,6,36*,7
O=C(NCc1ccccc1)C(CCc1ccccc1)n1c(=O)c(-c2cc3ccccc3[nH]2)nc2ccccc21 (configuration not stated),50*,.,.,.,.,.,46*,69*
Cn1c(NCc2cccnc2)nc2cc(-c3cccc(C(F)(F)F)c3)sc2c1=O,1,.,.,.,.,.,.,.
CCN(CCNC(=O)CC1Oc2ccccc2NC1=O)c1ccccc1 (configuration not stated),6,9,14,-2,-2,-5,.,.
COc1ccccc1OCC(=O)NCC1CCCN(C(=O)c2cccc(C)c2)C1 (configuration not stated),5,.,.,.,.,-10,.,.
Cc1ccsc1C(=O)N1CCC1(C)C(=O)NCc1cccnc1 (configuration not stated),-10,.,.,.,.,.,.,.
CC(=O)c1c(C)nn(CC(O)COc2ccc3c(c2)CCC3)c1C (configuration not stated),-6,4,21,-1,0,7,.,.
CC(=Cc1cccs1)C(=O)c1ccccc1,6,.,.,.,.,-11,.,.
CC1(C(=O)Nc2ccc3c(c2)OCO3)CCN1C(=O)CCc1ccc(Cl)cc1Cl (configuration not stated),1,.,.,.,.,.,.,.
O=C(C1=NOC2(C1)C(=O)N(Cc1ccccc1)c1ccccc12)N1CCOCC1 (configuration not stated),12,.,.,.,.,.,.,.
CN1N=C(c2ccc(Cl)cc2)CC(c2ccc(Cl)cc2)C1=O (configuration not stated),0,5,24,-1,-1,6,.,.
CCOC(=O)c1c(SCCN2CCCC2)n(-c2ccccc2)c(=S)n(-c2ccccc2)c1=O,89*,.,.,.,.,8,86*,5
C/C(=N\NC(=O)c1c[nH]c2ccccc12)c1ccc2c(c1)OCO2,-9,-1,0,4,0,4,.,.
COc1ccc(CC(=O)Nc2ccc(-c3cn4ccc(C)cc4n3)cc2)cc1,23*,7,10,26,2,8,10,-6
CCCCc1c(O)nc(SCC(=O)N2CCOCC2)n(-c2ccc(C)cc2)c1=O,-7,.,.,.,.,5,.,.
O=C(NCCCn1ccnc1)c1[nH]c(C(F)(F)F)nc1-c1ccccc1,-12,.,.,.,.,.,.,.
Cc1ccc(C)c(Cn2c3ccccc3c3cnn(CC(=O)NCCCN4CCCCC4)c(=O)c32)c1,21*,.,.,-1,0,-8,14,0
CC(OC(=O)c1cccc(-n2cnnn2)c1)C(=O)Nc1ccc(F)c(F)c1F (configuration not stated),-5,.,.,.,.,-11,.,.
CNC(=O)C[C@H]1C(=O)N(c2ccccc2)C[C@@H]1CSC,-4,.,.,.,.,-2,.,.
Cc1c(Cl)cccc1NC(=S)NCc1ccc(Cl)cc1,22*,1,.,-4,-1,-13,-6,-3
CCOc1ccc(CNC(=O)c2ccc(Sc3ccc(Cl)cc3)c(NC(C)=O)c2)cc1,33*,-4,40,0,-2,4,1,2
